Measured values taken from ChEMBL document CHEMBL2176903, “P2-substituted N-acylprolylpyrrolidine inhibitors of prolyl oligopeptidase: biochemical evaluation, binding mode determination, and assessment in a cellular model of synucleinopathy” (J Med Chem, 2012).
Active and inactive are the calls of the source. No cut-off for these calls is given here.

Legend:
[1] = target: Dipeptidyl peptidase 2 (Homo sapiens, UniProt Q9UHL4); assay: Inhibition of human seminal plasma DPP2 assessed as pNA release from Lys-Ala-p-nitroanilide substrate pre-incubated with enzyme for 15 min prior to substrate addition by […]
[2] = target: Dipeptidyl peptidase 4 (Homo sapiens, UniProt P27487); assay: Inhibition of human seminal plasma DPP4 assessed as pNA release from Gly-Pro-p-nitroanilide substrate pre-incubated with enzyme for 15 min prior to substrate addition by […]
[3] = Inhibition of bovine testes DPP9 assessed as pNA release from Ala-Pro- p-nitroanilide substrate pre-incubated with enzyme for 15 min prior to substrate addition by […]; parameters: species or system Bos taurus
[4] = target: T1, Prolyl endopeptidase FAP (Mus musculus, UniProt P97321); assay: Inhibition of mouse recombinant FAP expressed in HEK293 cells assessed as pNA release from Ala-Pro-p-nitroanilide pre-incubated with enzyme for 15 mins prior to substrate addition by […]; format: cell-based
T1 sequence (P97321 whole entry): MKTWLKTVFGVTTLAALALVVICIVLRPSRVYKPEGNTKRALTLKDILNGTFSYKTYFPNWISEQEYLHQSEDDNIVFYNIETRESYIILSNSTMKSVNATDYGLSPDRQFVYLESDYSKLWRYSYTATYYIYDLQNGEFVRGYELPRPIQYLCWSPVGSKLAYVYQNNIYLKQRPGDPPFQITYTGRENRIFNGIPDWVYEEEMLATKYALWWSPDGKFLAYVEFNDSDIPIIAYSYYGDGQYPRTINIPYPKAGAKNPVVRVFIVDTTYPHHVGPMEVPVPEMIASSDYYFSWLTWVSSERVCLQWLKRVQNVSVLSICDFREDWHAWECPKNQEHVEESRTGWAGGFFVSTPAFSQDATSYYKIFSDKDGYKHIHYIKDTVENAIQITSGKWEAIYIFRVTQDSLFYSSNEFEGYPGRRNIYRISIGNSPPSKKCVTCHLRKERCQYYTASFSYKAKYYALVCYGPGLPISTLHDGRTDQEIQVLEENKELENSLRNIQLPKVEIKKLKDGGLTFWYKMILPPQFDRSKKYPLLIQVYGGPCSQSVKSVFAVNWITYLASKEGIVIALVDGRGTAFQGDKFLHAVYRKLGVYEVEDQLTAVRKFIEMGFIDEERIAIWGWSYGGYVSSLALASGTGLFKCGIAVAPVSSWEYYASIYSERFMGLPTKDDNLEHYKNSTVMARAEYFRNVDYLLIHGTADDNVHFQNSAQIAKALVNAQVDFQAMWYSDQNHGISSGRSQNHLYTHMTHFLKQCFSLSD

[5] = target: Prolyl endopeptidase (Sus scrofa, UniProt P23687); assay: Inhibition of pig PREP expressed in Escherichia coli using Z-Gly-Pro-p-nitroanilide substrate
[6] = target: T2, Prolyl endopeptidase (Homo sapiens) (UniProt P48147); assay: Inhibition of PREP in human SH-SY5Y cellular model of synucleinopathy over-expressing alpha-synuclein assessed as reduction in alpha-synuclein aggregation 0.1 to 9 uM incubated for 3 days under oxidative stress condition by high content multiparametric method
T2 sequence (whole entry): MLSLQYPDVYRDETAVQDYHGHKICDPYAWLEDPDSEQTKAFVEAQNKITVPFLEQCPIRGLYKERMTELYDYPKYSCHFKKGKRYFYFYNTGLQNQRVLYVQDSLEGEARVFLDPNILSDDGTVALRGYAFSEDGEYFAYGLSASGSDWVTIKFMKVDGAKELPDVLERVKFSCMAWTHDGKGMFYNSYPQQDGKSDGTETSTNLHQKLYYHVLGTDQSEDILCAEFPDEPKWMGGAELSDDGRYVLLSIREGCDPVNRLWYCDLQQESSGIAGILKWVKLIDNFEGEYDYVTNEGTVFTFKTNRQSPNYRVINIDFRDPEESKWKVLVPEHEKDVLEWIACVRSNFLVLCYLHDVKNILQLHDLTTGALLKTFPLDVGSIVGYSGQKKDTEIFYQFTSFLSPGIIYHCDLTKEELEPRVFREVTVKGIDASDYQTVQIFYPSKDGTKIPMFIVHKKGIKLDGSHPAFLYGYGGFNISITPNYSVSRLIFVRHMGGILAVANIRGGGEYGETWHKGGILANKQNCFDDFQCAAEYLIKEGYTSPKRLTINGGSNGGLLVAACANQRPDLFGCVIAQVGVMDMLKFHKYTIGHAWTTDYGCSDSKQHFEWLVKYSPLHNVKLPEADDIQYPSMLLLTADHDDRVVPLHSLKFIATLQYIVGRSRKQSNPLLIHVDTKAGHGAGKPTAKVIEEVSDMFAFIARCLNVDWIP
Summary of the method: (§1)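 SH-SY5Y neuroblastoma cells overexpressing α-SYN were incubated with inhibitor for 3 days under oxidative stress from H₂O₂ plus FeCl₂. Aggregates were detected by thioflavin S staining. Late apoptosis was scored as nuclear condensation and fragmentation. Quantification used automated high-content imaging. Values are % of cells relative to the 1% DMSO control. Significance was tested by ANOVA with Dunnett's post-test (5% level).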

[7] = target: T2, Prolyl endopeptidase (Homo sapiens); assay: Inhibition of PREP in human SH-SY5Y cellular model of synucleinopathy over-expressing alpha-synuclein assessed as reduction in late apoptotic level 0.1 to 9 uM incubated for 3 days under oxidative stress condition by high content multiparametric method; summary of the method: as §1

Prolyl endopeptidase, sequence (P23687 whole entry): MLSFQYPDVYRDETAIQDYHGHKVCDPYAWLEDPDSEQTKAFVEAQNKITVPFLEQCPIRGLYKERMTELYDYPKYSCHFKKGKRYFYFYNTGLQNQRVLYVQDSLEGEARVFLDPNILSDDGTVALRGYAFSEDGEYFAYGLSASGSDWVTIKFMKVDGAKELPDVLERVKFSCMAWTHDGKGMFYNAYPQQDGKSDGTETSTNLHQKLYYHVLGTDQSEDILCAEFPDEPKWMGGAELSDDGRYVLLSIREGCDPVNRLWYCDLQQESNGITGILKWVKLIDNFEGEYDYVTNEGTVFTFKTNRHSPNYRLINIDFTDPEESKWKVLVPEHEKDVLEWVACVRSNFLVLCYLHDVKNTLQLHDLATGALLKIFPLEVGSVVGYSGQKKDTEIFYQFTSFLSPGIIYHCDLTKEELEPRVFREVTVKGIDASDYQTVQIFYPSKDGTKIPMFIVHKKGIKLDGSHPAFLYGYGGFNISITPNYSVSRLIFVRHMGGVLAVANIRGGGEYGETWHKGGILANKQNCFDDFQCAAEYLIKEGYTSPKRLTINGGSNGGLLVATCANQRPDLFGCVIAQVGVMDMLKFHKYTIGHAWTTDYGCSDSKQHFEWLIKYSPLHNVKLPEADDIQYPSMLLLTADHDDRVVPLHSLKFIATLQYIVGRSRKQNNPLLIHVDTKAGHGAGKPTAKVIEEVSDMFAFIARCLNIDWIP
Dipeptidyl peptidase 4, sequence (P27487 whole entry): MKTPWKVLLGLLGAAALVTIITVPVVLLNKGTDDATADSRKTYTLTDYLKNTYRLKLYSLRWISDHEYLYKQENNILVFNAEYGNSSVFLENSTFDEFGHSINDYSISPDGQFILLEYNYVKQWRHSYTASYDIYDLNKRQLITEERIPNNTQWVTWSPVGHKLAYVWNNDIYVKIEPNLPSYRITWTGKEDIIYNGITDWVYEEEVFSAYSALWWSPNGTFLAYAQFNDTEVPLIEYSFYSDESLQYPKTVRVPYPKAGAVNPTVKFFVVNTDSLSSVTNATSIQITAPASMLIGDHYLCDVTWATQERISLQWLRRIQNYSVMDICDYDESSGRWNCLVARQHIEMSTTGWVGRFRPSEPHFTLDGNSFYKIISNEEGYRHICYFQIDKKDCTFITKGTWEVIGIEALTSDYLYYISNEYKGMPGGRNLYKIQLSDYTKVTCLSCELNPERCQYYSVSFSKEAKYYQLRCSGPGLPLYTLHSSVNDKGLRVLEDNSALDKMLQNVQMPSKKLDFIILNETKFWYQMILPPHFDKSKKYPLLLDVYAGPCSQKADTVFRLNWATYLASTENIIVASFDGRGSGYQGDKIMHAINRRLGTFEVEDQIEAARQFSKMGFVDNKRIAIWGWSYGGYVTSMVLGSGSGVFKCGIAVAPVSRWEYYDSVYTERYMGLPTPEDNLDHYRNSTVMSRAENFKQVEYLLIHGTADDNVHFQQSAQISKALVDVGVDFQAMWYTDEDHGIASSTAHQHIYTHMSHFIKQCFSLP

Row | IC50 [1] [µM] | IC50 [2] [µM] | IC50 [3] [µM] | IC50 [4] [µM] | IC50 [5] [µM] | inhibition [6] | inhibition [7] | SMILES
1 | > 100 | > 100 | > 100 | > 100 | – | – | – | O=C([C@@H]1CCCN1C(=O)CCCc1ccccc1)N1CCCC1
2 | > 100 | > 100 | > 100 | – | 0.131 | – | – | O=C([C@@H]1C[C@H](n2cc(COCc3ccccc3)nn2)CN1C(=O)CCCc1ccccc1)N1CCCC1
3 | > 100 | > 100 | > 100 | – | 0.478 | – | – | O=C([C@@H]1C[C@H](n2cc(-c3ccccc3)nn2)CN1C(=O)OCc1ccccc1)N1CCCC1
4 | > 100 | > 100 | > 100 | > 100 | 0.28 | – | – | CC(C)(C)OC(=O)NCc1cn([C@@H]2C[C@@H](C(=O)N3CCCC3)N(C(=O)CCCc3ccccc3)C2)nn1
5 | > 100 | > 100 | > 100 | > 100 | 0.142 | – | – | [N-]=[N+]=N[C@H]1C[C@@H](C(=O)N2CCCC2)N(C(=O)CCCc2ccccc2)C1
6 | > 100 | > 100 | > 100 | > 100 | 0.364 | – | – | [N-]=[N+]=N[C@H]1C[C@@H](C(=O)N2CCCC2)N(C(=O)OCc2ccccc2)C1
7 | > 100 | > 100 | > 100 | > 5 | 0.147 | – | – | O=C([C@@H]1C[C@H](n2cc(C3CCCCC3)nn2)CN1C(=O)CCCc1ccccc1)N1CCCC1
8 | > 100 | > 100 | > 10 | > 100 | 0.014 | – | – | O=C([C@@H]1C[C@H](n2cc(-c3ccc(Br)cc3)nn2)CN1C(=O)CCCc1ccccc1)N1CCCC1
9 | > 10 | > 100 | > 100 | > 100 | 0.17 | – | – | NCc1cn([C@H]2C[C@@H](C(=O)N3CCCC3)N(C(=O)CCCc3ccccc3)C2)nn1
10 | > 100 | > 100 | > 100 | – | 0.17 | – | – | O=C([C@@H]1C[C@H](n2cc(-c3ccccc3)nn2)CN1C(=O)CCCc1ccccc1)N1CCCC1
11 | > 100 | > 100 | > 100 | > 100 | – | – | – | O=C([C@@H]1CCCN1C(=O)OCc1ccccc1)N1CCCC1
12 | > 100 | > 100 | > 100 | > 100 | 0.069 | – | – | O=C([C@@H]1C[C@H](n2cc(-c3ccccn3)nn2)CN1C(=O)CCCc1ccccc1)N1CCCC1
13 | > 10 | > 100 | < 100 | > 5 | 0.0172 | – | – | O=C([C@@H]1C[C@H](n2cc(-c3ccc(F)c(F)c3)nn2)CN1C(=O)CCCc1ccccc1)N1CCCC1
14 | > 100 | > 50 | 1.1 | > 100 | 0.24 | – | – | O=C([C@@H]1C[C@H](n2cc(CN3CCOCC3)nn2)CN1C(=O)CCCc1ccccc1)N1CCCC1
15 | > 100 | > 100 | > 10 | > 100 | 0.141 | – | – | CC(C)(C)OC(=O)NCc1cn([C@H]2C[C@@H](C(=O)N3CCCC3)N(C(=O)OCc3ccccc3)C2)nn1
16 | – | – | – | – | 0.09 | – | – | Cn1cnc(-c2cn([C@H]3C[C@@H](C(=O)N4CCCC4)N(C(=O)CCCc4ccccc4)C3)nn2)c1

Row | IC50 [1] [µM] | IC50 [2] [µM] | IC50 [3] [µM] | IC50 [4] [µM] | IC50 [5] [µM] | inhibition [6] | inhibition [7] | SMILES
17 | > 100 | > 100 | 67 | > 100 | 1.16 | – | – | O=C([C@@H]1C[C@H](n2ccnn2)CN1C(=O)OCc1ccccc1)N1CCCC1
18 | > 100 | > 100 | > 100 | > 100 | 0.003 | Active | Active | N#C[C@@H]1CCCN1C(=O)[C@@H]1C[C@H](N=[N+]=[N-])CN1C(=O)CCCc1ccccc1
19 | > 100 | > 100 | > 10 | > 5 | 0.024 | – | – | O=C([C@@H]1C[C@H](n2cc(-c3ccc(F)cc3F)nn2)CN1C(=O)CCCc1ccccc1)N1CCCC1
20 | > 100 | > 100 | > 50 | – | 0.542 | – | – | O=C([C@@H]1C[C@@H](n2cc(-c3ccccc3)nn2)CN1C(=O)CCCc1ccccc1)N1CCCC1
21 | > 100 | > 100 | > 100 | > 100 | 0.304 | – | – | [N-]=[N+]=N[C@@H]1C[C@@H](C(=O)N2CCCC2)N(C(=O)CCCc2ccccc2)C1
22 | > 100 | > 100 | 53 | > 100 | 0.357 | – | – | O=C([C@@H]1C[C@H](n2cc(-c3ccccn3)nn2)CN1C(=O)OCc1ccccc1)N1CCCC1
23 | > 100 | > 100 | > 100 | – | 0.033 | – | – | O=C([C@@H]1C[C@H](n2cc(-c3ccc(F)cc3)nn2)CN1C(=O)CCCc1ccccc1)N1CCCC1
24 | > 10 | > 100 | > 100 | > 5 | 0.023 | – | – | O=C([C@@H]1C[C@H](n2cc(-c3ccccc3Cl)nn2)CN1C(=O)CCCc1ccccc1)N1CCCC1
25 | > 100 | > 100 | > 100 | > 100 | 0.032 | – | – | CC(C)(C)OC(=O)NCc1cn([C@H]2C[C@@H](C(=O)N3CCCC3)N(C(=O)CCCc3ccccc3)C2)nn1
26 | > 100 | > 100 | > 100 | > 10 | – | – | – | N#C[C@@H]1CCCN1C(=O)[C@@H]1CCCN1C(=O)CCCc1ccccc1
27 | > 100 | > 100 | > 100 | > 100 | 0.009 | Active | Active | CC(C)(C)OC(=O)NCc1cn([C@H]2C[C@@H](C(=O)N3CCC[C@H]3C#N)N(C(=O)CCCc3ccccc3)C2)nn1
28 | > 100 | > 100 | > 10 | > 100 | 0.039 | – | – | O=C([C@@H]1C[C@H](n2cc(C3CC3)nn2)CN1C(=O)CCCc1ccccc1)N1CCCC1
29 | > 100 | > 100 | > 100 | > 100 | 0.956 | – | – | C[Si](C)(C)c1cn([C@H]2C[C@@H](C(=O)N3CCCC3)N(C(=O)OCc3ccccc3)C2)nn1
30 | > 100 | > 100 | > 10 | – | 0.024 | – | – | CN(C)Cc1cn([C@H]2C[C@@H](C(=O)N3CCCC3)N(C(=O)CCCc3ccccc3)C2)nn1
31 | > 100 | > 100 | 0.6 | > 100 | 0.11 | – | – | CC(C)(C)OC(=O)N1CCN(Cc2cn([C@H]3C[C@@H](C(=O)N4CCCC4)N(C(=O)CCCc4ccccc4)C3)nn2)CC1
32 | > 100 | > 100 | 1.3 | > 100 | 0.1 | – | – | O=C([C@@H]1C[C@H](n2cc(CN3CCNCC3)nn2)CN1C(=O)CCCc1ccccc1)N1CCCC1
